The term GI50 denotes the concentration that inhibits growth by half. Lower therefore signals greater sensitivity of the cells. In general, IC50 refers to the point on the concentration scale where inhibition reaches its midpoint. A higher IC50 goes with weaker potency in that assay.

For test [1], the system named is SR. As to the kind of experiment: Growth inhibition of human SR cells after 48 hrs by sulforhodamine B assay. The test is classed as functional. Summed up:
(§1)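 Run within the National Cancer Institute 60-cell-line panel. Viability was read by sulforhodamine B staining of total cellular protein, as a measure of cell number rather than metabolic activity. GI50 values were taken from the panel data.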
In general terms: Sulforhodamine B stains cellular protein and so reports cell mass.

Test [2] deals with SK-OV-3. Briefly: Growth inhibition of human SKOV3 cells after 48 hrs by sulforhodamine B assay. In kind it is functional. The following applies: SK-OV-3, 48 h. A digest of the protocol:
(§2)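 Run in the National Cancer Institute 60-cell-line panel screen. Viability was read by sulforhodamine B staining of total protein content, so it reflects cell number rather than metabolic activity. Values are reported as GI50.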

Test [3] concerns U-251. As to the kind of experiment: Growth inhibition of human U251 cells after 48 hrs by sulforhodamine B assay. In kind it is functional. The conditions noted are these: U-251, 48 h. A digest of the protocol:
as §1

In test [4] the test system is ACHN. Briefly: Growth inhibition of human ACHN cells after 48 hrs by sulforhodamine B assay. The test is classed as functional. A digest of the protocol:
as §2

For test [5], the system named is SK-MEL-2. Briefly: Growth inhibition of human SK-MEL-2 cells after 48 hrs by sulforhodamine B assay. In kind it is functional. The following applies: SK-MEL-2, 48 h. A digest of the protocol:
as §2

In test [6] the test system is OVCAR-3. As to the kind of experiment: Growth inhibition of human OVCAR3 cells after 48 hrs by sulforhodamine B assay. The following applies: OVCAR-3, 48 h. The test is classed as functional. A digest of the protocol: as §2
Test [7] has as its system SF-295. As to the kind of experiment: Growth inhibition of human SF295 cells after 48 hrs by sulforhodamine B assay. The test is classed as functional. The conditions noted are these: SF-295, 48 h. A digest of the protocol:
as §2

For test [8], the system named is Malme-3M. As to the kind of experiment: Growth inhibition of human MALME-3M cells after 48 hrs by sulforhodamine B assay. The test is classed as functional. Summed up:
as §2

Test [9] deals with HeLa. As to the kind of experiment: Cytotoxicity against human HeLa cells after 48 hrs by MTT assay. The test is classed as functional, cell-based.
Test [10] has as its system NCI-H460. Briefly: Growth inhibition of human NCI-H460 cells after 48 hrs by sulforhodamine B assay. The test is classed as functional. The following applies: NCI-H460, 48 h. A digest of the protocol:
as §2

Test [11] in a line: Growth inhibition of human EKVX cells after 48 hrs by sulforhodamine B assay. The test is classed as functional. Summed up:
as §2

Test [12] relates to A498. As to the kind of experiment: Growth inhibition of human A498 cells after 48 hrs by sulforhodamine B assay. In kind it is functional. The following applies: A498, 48 h. A digest of the protocol:
as §2

Test [13] deals with MDA-MB-468. Briefly: Growth inhibition of human MDA-MB-468 cells after 48 hrs by sulforhodamine B assay. In kind it is functional. The conditions noted are these: MDA-MB-468, 48 h. Summed up:
as §2

The subject of test [14] is UACC-62. As to the kind of experiment: Growth inhibition of human UACC62 cells after 48 hrs by sulforhodamine B assay. The test is classed as functional. The conditions noted are these: UACC-62, 48 h. A digest of the protocol: as §1
Test [15] is described as follows: Cytotoxicity against human CD34-positive blood stem/progenitor cells after 48 hrs by MTT assay. The test is classed as cell-based. A digest of the protocol:
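Non-transformed human CD34+ blood stem/progenitor cells from umbilical cord blood were run alongside MA9.3, an AML line made by introducing the MLL-AF9 oncogene into human CD34+ cells. IC50 was determined on each cell type. Therapeutic index is the ratio between the MA9.3 and CD34+ IC50 values.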

Test [16] relates to OVCAR-8. As to the kind of experiment: Growth inhibition of human OVCAR8 cells after 48 hrs by sulforhodamine B assay. The test is classed as functional. The conditions noted are these: OVCAR-8, 48 h. A digest of the protocol: as §2
Test [17] relates to A549. Briefly: Growth inhibition of human A549/ATCC cells after 48 hrs by sulforhodamine B assay. The test is classed as functional. The following applies: A549, 48 h. A digest of the protocol: as §2
Test [18] has as its system HL-60(TB). As to the kind of experiment: Growth inhibition of human HL-60(TB) cells after 48 hrs by sulforhodamine B assay. The test is classed as functional. The following applies: HL-60, 48 h. Summed up:
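Tested through the National Cancer Institute's NCI-60 cell line panel screen. Viability was read by sulforhodamine B staining, which measures total cellular protein and so reflects cell number rather than metabolic activity. The value is reported as GI50.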

Test [19] deals with CCRF-CEM. Briefly: Growth inhibition of human CCRF-CEM cells after 48 hrs by sulforhodamine B assay. In kind it is functional. A digest of the protocol: as §2
Test [20] relates to TK-10. Briefly: Growth inhibition of human TK10 cells after 48 hrs by sulforhodamine B assay. In kind it is functional. The following applies: TK-10, 48 h. A digest of the protocol:
as §1

For `Oc1ccc(OCCN(CCOc2ccc(O)cc2)c2ccccc2)cc1`, the GI50 in test [1] was 500 nM; in test [2] it was 7200 nM; in [3] it was 3000 nM; in [4], 400 nM; in test [5], 11800 nM; in test [6] it was 4200 nM. For the same compound, the GI50 in [7] was 2100 nM; in test [8], 2200 nM; in test [10] it was 2200 nM; in [11], 5800 nM; in test [12], 5300 nM; in test [13], 10000 nM. The GI50 in [14] was found to be 2900 nM. The IC50 is 11000 nM in [9] and 16000 nM in [15].
For `CN(CCCOc1ccc(O)cc1)c1ccccc1`, the GI50 in test [16] was 1500 nM; in test [1] it was 2500 nM; in [2], 11500 nM; in test [3], 1700 nM; in test [4] it was 300 nM; in test [5] it was 10500 nM. Further, the GI50 in test [6] came out at 4000 nM; in test [17], 2200 nM; in test [18], 900 nM; in [19], 300 nM; in test [12], 2600 nM; in test [13], 3300 nM. In addition, the GI50 stood at 2100 nM in test [14] and 8300 nM in [20]. The IC50 stood at 9000 nM in [9] and 5400 nM in test [15].

The values are drawn from ChEMBL document CHEMBL2380239, “Novel ROS-activated agents utilize a tethered amine to selectively target acute myeloid leukemia” (Bioorg Med Chem Lett, 2013).
